test system: Pseudomonas aeruginosa; test: Antimicrobial activity against extended spectrum beta-lactamases-producing Pseudomonas aeruginosa 10-5 after 18-24 hrs by two-fold serial dilution method; type: functional
Outline: (§1)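 Agar-medium twofold serial dilution against Gram-positive and Gram-negative strains; MIC taken as the lowest compound concentration giving complete inhibition of bacterial growth after incubation at 35 °C for 18-24 h.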

**Q.** For `CS(=O)(=O)O.NCC1CN(c2nc3c(cc2F)c(=O)c(C(=O)O)cn3C2CC2)C/C1=N\OCc1cc2c(cc1[N+](=O)[O-])OCO2` (racemic), which MIC is on record?
**A.** 8 µg/mL

test system: Staphylococcus aureus; test: Antimicrobial activity against extended spectrum beta-lactamases-producing methicillin-resistant Staphylococcus aureus 10-15 after 18-24 hrs by two-fold serial dilution method; type: functional
Outline: (§2)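 Agar twofold serial dilution MIC against clinical isolates. MIC was taken as the lowest concentration giving complete inhibition of bacterial growth after incubation at 35 °C for 18-24 h.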

**Q.** `CS(=O)(=O)O.NCC1CN(c2nc3c(cc2F)c(=O)c(C(=O)O)cn3C2CC2)C/C1=N\OCc1cc2c(cc1[N+](=O)[O-])OCO2` (racemic) was tested. Which MIC did it give?
**A.** 2 µg/mL

test system: Escherichia coli; test: Antimicrobial activity against extended spectrum beta-lactamases-producing Escherichia coli 10-3 after 18-24 hrs by two-fold serial dilution method; type: functional; outline: as §1

**Q.** Which MIC does the source give for `CS(=O)(=O)O.NCC1CN(c2nc3c(cc2F)c(=O)c(C(=O)O)cn3C2CC2)C/C1=N\OCc1cc2c(cc1[N+](=O)[O-])OCO2` (racemic) here?
**A.** 32 µg/mL

test system: Staphylococcus epidermidis; test: Antimicrobial activity against extended spectrum beta-lactamases-producing methicillin-sensitive Staphylococcus epidermidis 10-13 after 18-24 hrs by two-fold serial dilution method; type: functional; outline: as §1

**Q.** Which MIC does the source give for `CS(=O)(=O)O.NCC1CN(c2nc3c(cc2F)c(=O)c(C(=O)O)cn3C2CC2)C/C1=N\OCc1cc2c(cc1[N+](=O)[O-])OCO2` (racemic) here?
**A.** 8 µg/mL

test system: Escherichia coli; test: Antimicrobial activity against Escherichia coli 10-1 after 18-24 hrs by two-fold serial dilution method; type: functional; outline: as §1

**Q.** Which MIC does the source give for `CS(=O)(=O)O.NCC1CN(c2nc3c(cc2F)c(=O)c(C(=O)O)cn3C2CC2)C/C1=N\OCc1cc2c(cc1[N+](=O)[O-])OCO2` (racemic) here?
**A.** > 128 µg/mL

test system: Enterococcus faecium; test: Antimicrobial activity against Enterococcus faecium 10-9 after 18-24 hrs by two-fold serial dilution method; type: functional; outline: as §1

**Q.** For `CS(=O)(=O)O.NCC1CN(c2nc3c(cc2F)c(=O)c(C(=O)O)cn3C2CC2)C/C1=N\OCc1cc2c(cc1[N+](=O)[O-])OCO2` (racemic), which MIC is on record?
**A.** 8 µg/mL

test system: Staphylococcus aureus; test: Antimicrobial activity against extended spectrum beta-lactamases-producing methicillin-resistant Staphylococcus aureus 10-11 after 18-24 hrs by two-fold serial dilution method; type: functional; outline: as §2

**Q.** Which MIC does the source give for `CS(=O)(=O)O.NCC1CN(c2nc3c(cc2F)c(=O)c(C(=O)O)cn3C2CC2)C/C1=N\OCc1cc2c(cc1[N+](=O)[O-])OCO2` (racemic) here?
**A.** 4 µg/mL

test system: Klebsiella pneumoniae; test: Antimicrobial activity against extended spectrum beta-lactamases-producing Klebsiella pneumoniae 10-2 after 18-24 hrs by two-fold serial dilution method; type: functional; outline: as §1

**Q.** For `CS(=O)(=O)O.NCC1CN(c2nc3c(cc2F)c(=O)c(C(=O)O)cn3C2CC2)C/C1=N\OCc1cc2c(cc1[N+](=O)[O-])OCO2` (racemic), which MIC is on record?
**A.** > 128 µg/mL

test system: Staphylococcus epidermidis; test: Antimicrobial activity against extended spectrum beta-lactamases-producing methicillin-resistant Staphylococcus epidermidis 10-13 after 18-24 hrs by two-fold serial dilution method; type: functional; outline: as §2

**Q.** How did the MIC turn out when `CS(=O)(=O)O.NCC1CN(c2nc3c(cc2F)c(=O)c(C(=O)O)cn3C2CC2)C/C1=N\OCc1cc2c(cc1[N+](=O)[O-])OCO2` (racemic) was run?
**A.** 1 µg/mL

test system: Escherichia coli; test: Antimicrobial activity against Escherichia coli ATCC 25922 after 18-24 hrs by two-fold serial dilution method; type: functional; outline: as §1

**Q.** `CS(=O)(=O)O.NCC1CN(c2nc3c(cc2F)c(=O)c(C(=O)O)cn3C2CC2)C/C1=N\OCc1cc2c(cc1[N+](=O)[O-])OCO2` (racemic) was tested. Which MIC did it give?
**A.** 0.008 µg/mL

test system: Enterococcus faecalis; test: Antimicrobial activity against Enterococcus faecalis 10-6 after 18-24 hrs by two-fold serial dilution method; type: functional; outline: as §1

**Q.** `CS(=O)(=O)O.NCC1CN(c2nc3c(cc2F)c(=O)c(C(=O)O)cn3C2CC2)C/C1=N\OCc1cc2c(cc1[N+](=O)[O-])OCO2` (racemic) was tested. Which MIC did it give?
**A.** 32 µg/mL

test system: Pseudomonas aeruginosa; test: Antimicrobial activity against Pseudomonas aeruginosa 10-12 after 18-24 hrs by two-fold serial dilution method; type: functional; outline: as §1

**Q.** With `CS(=O)(=O)O.NCC1CN(c2nc3c(cc2F)c(=O)c(C(=O)O)cn3C2CC2)C/C1=N\OCc1cc2c(cc1[N+](=O)[O-])OCO2` (racemic) as the compound, how does the MIC read?
**A.** 8 µg/mL

test system: Pseudomonas aeruginosa; test: Antimicrobial activity against extended spectrum beta-lactamases-producing Pseudomonas aeruginosa 10-20 after 18-24 hrs by two-fold serial dilution method; type: functional; outline: as §1

**Q.** With `CS(=O)(=O)O.NCC1CN(c2nc3c(cc2F)c(=O)c(C(=O)O)cn3C2CC2)C/C1=N\OCc1cc2c(cc1[N+](=O)[O-])OCO2` (racemic) as the compound, how does the MIC read?
**A.** 4 µg/mL

test system: Escherichia coli; test: Antimicrobial activity against Escherichia coli 10-3 after 18-24 hrs by two-fold serial dilution method; type: functional; outline: as §1

**Q.** With `CS(=O)(=O)O.NCC1CN(c2nc3c(cc2F)c(=O)c(C(=O)O)cn3C2CC2)C/C1=N\OCc1cc2c(cc1[N+](=O)[O-])OCO2` (racemic) as the compound, how does the MIC read?
**A.** 32 µg/mL

test system: Klebsiella pneumoniae; test: Antimicrobial activity against Klebsiella pneumoniae 10-4 after 18-24 hrs by two-fold serial dilution method; type: functional; outline: as §1

**Q.** With `CS(=O)(=O)O.NCC1CN(c2nc3c(cc2F)c(=O)c(C(=O)O)cn3C2CC2)C/C1=N\OCc1cc2c(cc1[N+](=O)[O-])OCO2` (racemic) as the compound, how does the MIC read?
**A.** > 128 µg/mL

test system: Staphylococcus aureus; test: Antimicrobial activity against extended spectrum beta-lactamases-producing methicillin-sensitive Staphylococcus aureus 10-13 after 18-24 hrs by two-fold serial dilution method; type: functional; outline: as §1

**Q.** With `CS(=O)(=O)O.NCC1CN(c2nc3c(cc2F)c(=O)c(C(=O)O)cn3C2CC2)C/C1=N\OCc1cc2c(cc1[N+](=O)[O-])OCO2` (racemic) as the compound, how does the MIC read?
**A.** 0.25 µg/mL

test system: Pseudomonas aeruginosa; test: Antimicrobial activity against extended spectrum beta-lactamases-producing Pseudomonas aeruginosa 10-9 after 18-24 hrs by two-fold serial dilution method; type: functional; outline: as §1

**Q.** For `CS(=O)(=O)O.NCC1CN(c2nc3c(cc2F)c(=O)c(C(=O)O)cn3C2CC2)C/C1=N\OCc1cc2c(cc1[N+](=O)[O-])OCO2` (racemic), which MIC is on record?
**A.** 4 µg/mL

Source: ChEMBL document CHEMBL2062435, “Synthesis and in vitro antibacterial activity of gemifloxacin derivatives containing a substituted benzyloxime moiety” (2012)
